Laboratory results from PMC9055277 (RSC Advances, 2020).

Legend:
fish sperm DNA (FS-DNA) = experiment: UV-Vis absorption titration of ligands with FS-DNA; format: binding; conditions: on addition of FS-DNA; band 335 nm (1S3), 345 nm (2S3)
How it was run: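 FS-DNA stock was in Tris–HCl pH 7.4 (A260/A280 > 1.8). Test compound (10 μM, diluted from water stock in Tris–HCl) was titrated with FS-DNA (0–20 μM). Tubes were shaken and incubated 15 min, then scanned 200–800 nm in triplicate. The spectrum of DNA alone was subtracted. Kb came from the Benesi–Hildebrand plot of [DNA]/(εa − εf) vs [DNA] as slope/intercept.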

FS-DNA bound to EtBr = experiment: Fluorescence quenching of EtBr–FS-DNA system; format: binding, fish; conditions: EtBr–FS-DNA (DNA : EtBr 10 : 1), ligand 0–70 μM, Stern–Volmer equation
How it was run: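 FS-DNA stock in Tris–HCl pH 7.4, kept at 4 °C for up to 72 h, with purity checked by A260/A280 > 1.8. EtBr stock (3.0 × 10⁻³ mol L⁻¹, ethanol) was made fresh. DNA and EtBr were premixed 15 min at 25 °C. Ligand was diluted from water stock in Tris–HCl, added, and incubated 15 min. Slits were 5/10 nm. KSV is the slope of I₀/I vs [Q].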

[1] = tested on: Salmonella typhimurium TA98; experiment: Salmonella/microsome test; format: cell-based
[2] = tested on: Salmonella typhimurium TA100; experiment: Salmonella/microsome test; format: cell-based
[3] = TA98, absence of metabolic activation system (−S9)
[4] = TA98, presence of metabolic activation system (+S9), 2S3: at 0.40, 0.20 and 0.10 mg per plate
[5] = TA100, absence of metabolic activation system (−S9)
[6] = TA100, presence of metabolic activation system (+S9)
[7] = −S9, control set of the 2S3 experiment (concentration cell empty)

revertant colonies TA98 +S9 ([1]; 0.02 mg per plate)	revertant colonies TA98 −S9 ([1]; 0.02 mg per plate)	revertant colonies TA98 +S9 ([1]; 0.05 mg per plate)	revertant colonies TA98 −S9 ([1]; 0.05 mg per plate)	revertant colonies TA98 +S9 ([1]; 0.10 mg per plate)	revertant colonies TA98 −S9 ([1]; 0.10 mg per plate)	revertant colonies TA98 +S9 ([1]; 0.20 mg per plate)	revertant colonies TA98 −S9 ([1]; 0.20 mg per plate)	revertant colonies TA98 +S9 ([1]; 0.40 mg per plate)	revertant colonies TA98 −S9 ([1]; 0.40 mg per plate)	revertant colonies TA100 +S9 ([2]; 0.02 mg per plate)	revertant colonies TA100 −S9 ([2]; 0.02 mg per plate)	revertant colonies TA100 +S9 ([2]; 0.05 mg per plate)	revertant colonies TA100 −S9 ([2]; 0.05 mg per plate)	revertant colonies TA100 +S9 ([2]; 0.10 mg per plate)	revertant colonies TA100 −S9 ([2]; 0.10 mg per plate)	Compound	Hypochromism (fish sperm DNA (FS-DNA))	quenching constant KSV (FS-DNA bound to EtBr)	effect on number of revertant colonies (mutagenicity), in words [1, 3]	effect on number of revertant colonies (mutagenicity), in words [1, 4]	also measured
15.60 ± 2.52 b3	17.00 ± 1.00 b3	18.40 ± 1.74 b3	17.40 ± 1.12 b3	25.40 ± 1.83 a2b3	20.00 ± 2.25 b3	22.00 ± 1.37 a2b3	16.60 ± 1.80 b3	24.60 ± 2.11 a2b3	19.20 ± 2.08 b3	187.40 ± 18.93 a1b3	182.40 ± 9.15 a2b3	190.80 ± 11.16 a2b3	195.40 ± 6.96 a3b3	196.60 ± 15.75 a2b3	185.60 ± 7.20 a2b3	NC(=O)COc1ccc(-c2cc(=O)c3c(OCC(N)=O)cc(OCC(N)=O)cc3o2)cc1 [2S3, 2,2′-((2-(4-(2-Amino-2-oxoethoxy)phenyl)-4-oxo-4H-chromene-5,7-diyl)bis(oxy))diacetamide]	20.91%	19600 M⁻¹	did not cause an increase	statistically significant increase	revertant colonies TA100 +S9 ([2]; 0.20 mg per plate): 183.60 ± 9.35 a2b3; revertant colonies TA100 −S9 ([2]; 0.20 mg per plate): 200.00 ± 8.44 a2b3; revertant colonies TA100 +S9 ([2]; 0.40 mg per plate): 210.40 ± 2.31 a3b3; revertant colonies TA100 −S9 ([2]; 0.40 mg per plate): 171.40 ± 8.55 a1b3; effect on number of revertant colonies (mutagenicity), in words [2, 5]: significantly increased; effect on number of revertant colonies (mutagenicity), in words [2, 6]: significantly increased
9.00 ± 0.44 a3b3	12.00 ± 1.41 a1b3	7.80 ± 1.11 a2b3	14.40 ± 2.20 b3	14.00 ± 2.60 b3	12.20 ± 0.66 a2b3	11.20 ± 2.97 b3	13.20 ± 1.01 a1b3	7.20 ± 1.68 a1b3	11.60 ± 1.63 a1b3	47.00 ± 7.16 a3b3	112.40 ± 3.28 a3b3	48.80 ± 12.85 a2b3	94.00 ± 8.43 a3b3	62.00 ± 4.95 a3b3	85.00 ± 7.17 a3b3	NC(=O)COc1cc(OCC(N)=O)c2c(=O)c(OCC(N)=O)c(-c3ccc(OCC(N)=O)c(OCC(N)=O)c3)oc2c1 [1S3, 2,2′,2′′-((2-(3,4-bis(2-amino-2-oxoethoxy)phenyl)-4-oxo-4H-chromene-3,5,7-triyl)tris(oxy))triacetamide]	22.54%	18300 M⁻¹	did not cause any detectable increase	did not cause any detectable increase	revertant colonies TA100 +S9 ([2]; 0.20 mg per plate): 47.00 ± 6.73 a3b3; revertant colonies TA100 −S9 ([2]; 0.20 mg per plate): 80.20 ± 10.65 a2b3; revertant colonies TA100 +S9 ([2]; 0.40 mg per plate): 82.20 ± 5.37 a3b3; revertant colonies TA100 −S9 ([2]; 0.40 mg per plate): 88.80 ± 14.07 a2b3; effect on number of revertant colonies (mutagenicity), in words [2, 5]: did not cause any detectable increase; effect on number of revertant colonies (mutagenicity), in words [2, 6]: did not cause any detectable increase
–	–	–	–	–	–	–	–	–	–	–	–	–	–	–	–	[N-]=[N+]=[N-].[Na+] [SA, sodium azide, reference compound]	–	–	–	–	revertant colonies TA100 −S9, positive control ([2]; 1 μg mL^−1, −S9, control set of the 1S3 experiment): 1497.2 ± 230.28; revertant colonies TA100 −S9, positive control [2, 7]: 1506.40 ± 114.82
–	–	–	–	–	–	–	–	–	–	–	–	–	–	–	–	Nc1ccc([N+](=O)[O-])cc1N [NPD, 4-nitro-o-phenylenediamine, reference compound]	–	–	–	–	revertant colonies TA98 −S9, positive control ([1]; 200 μg mL^−1, −S9, control set of the 1S3 experiment): 4260 ± 291.75; revertant colonies TA98 −S9, positive control [1, 7]: 3808.40 ± 221.78
